Laboratory results from ChEMBL document CHEMBL1800050, “A new class of phenazines with activity against a chloroquine resistant Plasmodium falciparum strain and antimicrobial activity” (J Med Chem, 2011).
pIC50: −log10 of the molar value. Active and inactive are the calls of the source. No cut-off for these calls is given here.

Experiments:
[1] = test system: Plasmodium falciparum; assay: Antimalarial activity against chloroquine-sensitive Plasmodium falciparum NF54 infected in human erythrocytes assessed as inhibition of parasite growth at 2.5 to 10 uM after 72 hrs by Geimsa staining based light microscopic analysis; assay type: functional, organism-based
[2] = test system: Plasmodium falciparum; assay: Antimalarial activity against chloroquine-sensitive Plasmodium falciparum NF54 infected in human erythrocytes assessed as reduction of parasitemia level at 3 uM after 4 days by Geimsa staining based light microscopic analysis (reference value: 2.73 +/- 0.16%); assay type: functional; set-up: scale not given: the % may be the effect or the level left
[3] = test system: Plasmodium falciparum; assay: Antimalarial activity against chloroquine-sensitive Plasmodium falciparum NF54 infected in human erythrocytes assessed as reduction of parasitemia level at 3 uM after 1 day by Geimsa staining based light microscopic analysis (reference value: 0.97 +/- 0.1%); assay type: functional; set-up: scale not given: the % may be the effect or the level left
[4] = test system: Plasmodium falciparum; assay: Antimalarial activity against chloroquine-sensitive Plasmodium falciparum NF54 infected in human erythrocytes assessed as reduction of parasitemia level at 3 uM after 2 days by Geimsa staining based light microscopic analysis (reference value: 1.21 +/- 0.12%); assay type: functional; set-up: scale not given: the % may be the effect or the level left
[5] = test system: Plasmodium falciparum; assay: Antimalarial activity against chloroquine-sensitive Plasmodium falciparum NF54 infected in human erythrocytes assessed as inhibition of parasite growth after 72 hrs by Geimsa staining based light microscopic analysis; assay type: functional, organism-based; details: NF54, 72 h
[6] = test system: Plasmodium falciparum; assay: Antimalarial activity against chloroquine-sensitive Plasmodium falciparum NF54 infected in human erythrocytes assessed as reduction of parasitemia level at 3 uM after 3 days by Geimsa staining based light microscopic analysis (reference value: 2.55 +/- 0.21%); assay type: functional; set-up: scale not given: the % may be the effect or the level left
[7] = test system: Plasmodium falciparum; assay: Antimalarial activity against chloroquine-sensitive Plasmodium falciparum NF54 infected in human erythrocytes assessed as reduction of parasitemia level at 10 uM after 3 days by Geimsa staining based light microscopic analysis (reference value: 2.55 +/- 0.21%); assay type: functional; set-up: scale not given: the % may be the effect or the level left
[8] = test system: Plasmodium falciparum; assay: Antimalarial activity against chloroquine-sensitive Plasmodium falciparum NF54 infected in human erythrocytes assessed as reduction of parasitemia level at 10 uM after 4 days by Geimsa staining based light microscopic analysis (reference value: 2.73 +/- 0.16%); assay type: functional; set-up: scale not given: the % may be the effect or the level left
[9] = test system: Plasmodium falciparum; assay: Antimalarial activity against chloroquine-sensitive Plasmodium falciparum NF54 infected in human erythrocytes assessed as reduction of parasitemia level at 10 uM after 2 days by Geimsa staining based light microscopic analysis (reference value: 1.21 +/- 0.12%); assay type: functional; set-up: scale not given: the % may be the effect or the level left
[10] = test system: Plasmodium berghei; assay: Antimalarial activity against […] Plasmodium berghei ANKA infected in C57BL/6 mouse assessed as clearance of parasite from blood of mouse at 150 mg/kg, ip administered 3 to 9 days post infection measured on day 5 to 7 by Geimsa staining based microscopic analysis; assay type: functional, organism-based; set-up: dose 150 mg/kg
How it was run: (§1)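 Infected C57BL/6 mice were followed over time for blood parasitemia and for survival, with a chloroquine-treated group as reference. Death from cerebral malaria and later death from anemia were recorded separately.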

[11] = test system: Plasmodium falciparum; assay: Antimalarial activity against chloroquine-sensitive Plasmodium falciparum NF54 infected in human erythrocytes assessed as reduction of parasitemia level at 10 uM after 1 day by Geimsa staining based light microscopic analysis (reference value: 0.97 +/- 0.1%); assay type: functional; set-up: scale not given: the % may be the effect or the level left
[12] = test system: Plasmodium falciparum; assay: Antimalarial activity against chloroquine-sensitive Plasmodium falciparum NF54 infected in human erythrocytes assessed as reduction of parasitemia level at 20 uM after 2 days by Geimsa staining based light microscopic analysis (reference value: 1.21 +/- 0.12%); assay type: functional; set-up: scale not given: the % may be the effect or the level left
[13] = test system: Mus musculus; assay: Toxicity in […] Plasmodium berghei ANKA infected C57BL/6 mouse assessed as mortality with anemia at 100 mg/kg, ip administered 3 to 9 days post infection measured on day 10; assay type: organism-based; set-up: dose 100 mg/kg, route intraperitoneal; details: in vivo; how it was run: as §1
[14] = test system: Plasmodium berghei; assay: Antimalarial activity against […] Plasmodium berghei ANKA infected in C57BL/6 mouse assessed as clearance of parasite from blood of mouse at 100 mg/kg, ip administered 3 to 9 days post infection by Geimsa staining based microscopic analysis; assay type: functional, organism-based; set-up: dose 100 mg/kg; how it was run: as §1
[15] = test system: Plasmodium falciparum; assay: Antimalarial activity against chloroquine-sensitive Plasmodium falciparum NF54 infected in human erythrocytes assessed as reduction of parasitemia level at 20 uM after 4 days by Geimsa staining based light microscopic analysis (reference value: 2.73 +/- 0.16%); assay type: functional; set-up: scale not given: the % may be the effect or the level left
[16] = test system: Plasmodium falciparum; assay: Antimalarial activity against chloroquine-sensitive Plasmodium falciparum NF54 infected in human erythrocytes assessed as reduction of parasitemia level at 20 uM after 1 day by Geimsa staining based light microscopic analysis (reference value: 0.97 +/- 0.1%); assay type: functional; set-up: scale not given: the % may be the effect or the level left
[17] = test system: Plasmodium berghei; assay: Antimalarial activity against […] Plasmodium berghei ANKA infected in C57BL/6 mouse assessed as protection against cerebral malaria at 100 mg/kg, ip administered 3 to 9 days post infection by Geimsa staining based microscopic analysis; assay type: functional, organism-based; set-up: dose 100 mg/kg; how it was run: as §1
[18] = test system: Plasmodium falciparum; assay: Antimalarial activity against chloroquine-sensitive Plasmodium falciparum NF54 infected in human erythrocytes assessed as reduction of parasitemia level at 20 uM after 3 days by Geimsa staining based light microscopic analysis (reference value: 2.55 +/- 0.21%); assay type: functional; set-up: scale not given: the % may be the effect or the level left
[19] = test system: Plasmodium falciparum; assay: Antimalarial activity against chloroquine-sensitive Plasmodium falciparum NF54 infected in human erythrocytes assessed as reduction of parasitemia level at 0.032 uM after 2 days by Geimsa staining based light microscopic analysis (reference value: 1.21 +/- 0.12%); assay type: functional; set-up: scale not given: the % may be the effect or the level left
[20] = test system: Plasmodium falciparum; assay: Antimalarial activity against chloroquine-sensitive Plasmodium falciparum NF54 infected in human erythrocytes assessed as reduction of parasitemia level at 0.032 uM after 1 day by Geimsa staining based light microscopic analysis (reference value: 0.97 +/- 0.1%); assay type: functional; set-up: scale not given: the % may be the effect or the level left
[21] = test system: Plasmodium berghei; assay: Antimalarial activity against […] Plasmodium berghei ANKA infected in C57BL/6 mouse assessed as clearance of parasite from blood of mouse at 25 mg/kg, ip administered 3 to 9 days post infection by Geimsa staining based microscopic analysis; assay type: functional, organism-based; set-up: dose 25 mg/kg; how it was run: as §1
[22] = test system: Plasmodium falciparum; assay: Antimalarial activity against chloroquine-sensitive Plasmodium falciparum NF54 infected in human erythrocytes assessed as reduction of parasitemia level at 0.032 uM after 4 days by Geimsa staining based light microscopic analysis (reference value: 2.73 +/- 0.16%); assay type: functional; set-up: scale not given: the % may be the effect or the level left
[23] = test system: Plasmodium falciparum; assay: Antimalarial activity against chloroquine-sensitive Plasmodium falciparum NF54 infected in human erythrocytes assessed as reduction of parasitemia level at 0.032 uM after 3 days by Geimsa staining based light microscopic analysis (reference value: 2.55 +/- 0.21%); assay type: functional; set-up: scale not given: the % may be the effect or the level left
[24] = test system: Mus musculus; assay: Toxicity in […] Plasmodium berghei ANKA infected C57BL/6 mouse assessed as mortality with anemia at 80 mg/kg, ip administered 3 to 9 days post infection measured on day 10; assay type: organism-based; set-up: dose 80 mg/kg, route intraperitoneal; details: in vivo; how it was run: as §1
[25] = test system: Plasmodium berghei; assay: Antimalarial activity against […] Plasmodium berghei ANKA infected in C57BL/6 mouse assessed as protection against cerebral malaria at 80 mg/kg, ip administered 3 to 9 days post infection by Geimsa staining based microscopic analysis; assay type: functional, organism-based; set-up: dose 80 mg/kg; how it was run: as §1
[26] = test system: Plasmodium berghei; assay: Antimalarial activity against […] Plasmodium berghei ANKA infected in C57BL/6 mouse assessed as clearance of parasite from blood of mouse at 80 mg/kg, ip administered 3 to 9 days post infection by Geimsa staining based microscopic analysis; assay type: functional, organism-based; set-up: dose 80 mg/kg; how it was run: as §1

## Oc1ccc2ccccc2c1-c1cc2c(c3ccccc13)=NC1(CCCCC1)N=2
[1]
  inhibition: inactive

## Oc1c(-c2cc3nc4ncccc4nc3c3ccccc23)ccc2ccccc12
[1]
  inhibition: inactive

## Oc1c(-c2cc3nc4ccccc4nc3c3ccccc23)ccc2ccccc12
[2]
  Activity: 0%
[3]
  Activity: 0.27%
[4]
  Activity: 0.11%
[5]
  pIC50: 6.06
[6]
  Activity: 0.02%

## O=C(O)c1cnc2cc(-c3ccc4ccccc4c3O)c3ccccc3c2n1
[1]
  inhibition: inactive

## Oc1ccc2cc(Br)ccc2c1-c1cc2nc3ccccc3nc2c2ccc(Br)cc12
[7]
  Activity: 0%
[8]
  Activity: 0%
[9]
  Activity: 0.01%
[5]
  pIC50: 6.19
[10]
  Activity: Active
[11]
  Activity: 0.14%

## Oc1ccc2ccccc2c1-c1cc2nc3ncccc3nc2c2ccccc12
[12]
  Activity: 0%
[13]
  Activity: Toxic
[14]
  Activity: inactive
[15]
  Activity: 0%
[5]
  pIC50: 5.28
[16]
  Activity: 0.04%
[17]
  Activity: Active
[18]
  Activity: 0%

## O/N=C1/C=C(c2c(O)ccc3ccccc23)c2ccccc2/C1=N/O
[7]
  Activity: 0.04%
[8]
  Activity: 0%
[9]
  Activity: 0.2%
[5]
  pIC50: 5.43
[11]
  Activity: 0.94%

## Oc1ccc2ccccc2c1-c1cc2nc3c(O)nc(S)nc3nc2c2ccccc12
[1]
  inhibition: inactive

## Nc1nnc2cc(-c3c(O)ccc4ccccc34)c3ccccc3c2n1
[1]
  inhibition: inactive

## CCN(CC)CCCC(C)Nc1ccnc2cc(Cl)ccc12 (stereo not drawn) [CHLOROQUINE]
[19]
  Activity: 0%
[20]
  Activity: 0.06%
[21]
  Activity: inactive
[22]
  Activity: 0%
[23]
  Activity: 0%

## Oc1ccc2ccccc2c1-c1cc2nc3cc(Cl)c(Cl)cc3nc2c2ccccc12
[12]
  Activity: 0.01%
[13]
  Activity: Toxic
[14]
  Activity: inactive
[15]
  Activity: 0%
[5]
  pIC50: 5.30
[16]
  Activity: 0.14%
[17]
  Activity: Active
[18]
  Activity: 0%

## Oc1c(-c2cc3nc4c(O)nc(S)nc4nc3c3ccccc23)ccc2ccccc12
[1]
  inhibition: inactive

## Oc1ccc2ccccc2c1-c1cc2nc3ccccc3nc2c2ccccc12
[24]
  Activity: Toxic
[25]
  Activity: Active
[12]
  Activity: 0.07%
[26]
  Activity: inactive
[15]
  Activity: 0%
[5]
  pIC50: 5.39
[16]
  Activity: 0.23%
[18]
  Activity: 0.02%

## O=C1C=C(c2ccc3ccccc3c2O)c2ccccc2C1=O
[1]
  inhibition: inactive

## O=C(O)c1cnc2cc(-c3c(O)ccc4ccccc34)c3ccccc3c2n1
[1]
  inhibition: inactive

## Oc1c(-c2cc3nc4cc(Cl)c(Cl)cc4nc3c3ccccc23)ccc2ccccc12
[2]
  Activity: 0%
[3]
  Activity: 0.17%
[4]
  Activity: 0.15%
[5]
  pIC50: 6.29
[6]
  Activity: 0%
